Source: PubChem
ARFGAP1 inhibitor: inhibitors of rat ARFGAP1 GAP activity, primary screen, biochemical, fluorescence polarization, GDP tracer | ADP-ribosylation factor GTPase-activating protein 1 (Rattus norvegicus), Q62848 | Arfgap1-stimulated ARF1 GTP hydrolysis, GDP FP detection | inhibition, % at 16.5 µM | 0.26% of 360,000 active | AID 651572, 2012;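 active means inhibition above a per-plate limit, mean inhibition of low control wells plus 3 SD, cut at about 25% in these data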;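 further: 0% = DMSO wells with enzyme and 100% = wells lacking Arfgap1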
Target sequence (Q62848 1-136 limits assumed): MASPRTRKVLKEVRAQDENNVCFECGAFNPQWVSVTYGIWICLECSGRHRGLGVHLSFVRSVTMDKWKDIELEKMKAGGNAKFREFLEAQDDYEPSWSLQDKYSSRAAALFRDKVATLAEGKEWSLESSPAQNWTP
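Replicates: Single well per compound | Assay system: Truncated rat Arfgap1 GAP domain | Control set: No-Arfgap1 wells (100%) versus DMSO full-reaction wells (0%) | Times: Enzyme reaction 120 min at 25 °C after 20 min preincubation | Reagent: Human ARF1(Δ1-17)-GTP substrate | Measured by: Tracer-displacement fluorescence polarization with EDTA stop, 620/688 nm | Measure: Percent inhibition of Arfgap1-stimulated GTP hydrolysis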
ASAP1 GAP inh: inhibitors of human ASAP1 ArfGAP activity, primary screen, biochemical, fluorescence polarization | Arf-GAP with SH3 domain, ANK repeat and PH domain-containing protein 1 (Homo sapiens), … | ASAP1-stimulated ARF1 GTP hydrolysis, GDP FP detection | inhibition, % at 16.5 µM | 0.19% of 360,000 active; in the data active means inhibition above about 25%;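 further: 0% = vehicle with enzyme and substrate and 100% = no enzyme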
PAFAH1B3 FP inh: PAFAH1B3 enzyme inhibitors, primary screen, biochemical, fluorescence polarization, human; Platelet-activating factor acetylhydrolase IB subunit alpha1 (Homo sapiens), Q15102; recombinant PAFAH1B3, FP-rhodamine probe; inhibition, % at 3.39 µM; 0.28% of 340,000 active; AID 492972, 2010;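 active means inhibition above the screen-wide average of all tested compounds plus 3 SD, cut at about 25% in these data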;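 further: 0% = enzyme with DMSO only and 100% = wells lacking PAFAH1B3 protein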
PAFAH1B2 FP inh: PAFAH1B2 enzyme inhibitors, primary screen, biochemical, fluorescence polarization, human; Platelet-activating factor acetylhydrolase IB subunit alpha2 (Homo sapiens), P68402; recombinant PAFAH1B2, FP-rhodamine activity probe; inhibition, % at 3.39 µM; 1.2% of 340,000 active;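 active means inhibition above the mean of all tested compounds plus 3 SD, cut at about 24% in these data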;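 further: 0% = enzyme with DMSO and 100% = wells lacking PAFAH1B2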
Target sequence (P68402 whole entry, looked up): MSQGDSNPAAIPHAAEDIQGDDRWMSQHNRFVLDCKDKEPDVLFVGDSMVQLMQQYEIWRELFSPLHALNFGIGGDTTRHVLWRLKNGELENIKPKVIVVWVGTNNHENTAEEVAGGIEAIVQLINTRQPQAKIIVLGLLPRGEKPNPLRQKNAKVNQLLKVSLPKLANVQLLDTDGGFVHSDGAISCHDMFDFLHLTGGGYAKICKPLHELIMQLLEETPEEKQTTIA
PAFAH2 FP inh: PAFAH2 enzyme inhibitors, primary screen, biochemical, fluorescence polarization, human | Platelet-activating factor acetylhydrolase 2, cytoplasmic (Homo sapiens), Q99487 | recombinant PAFAH2, FP-rhodamine activity probe | inhibition, % at 3.39 µM | 0.99% of 340,000 active | AID 492956, 2010;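 active means inhibition above the mean over all tested compounds plus 3 SD, cut at about 30% in these data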;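 further: inhibitors block probe labeling of enzyme so polarization drops; 0% = enzyme with DMSO and 100% = wells lacking PAFAH2 protein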
pPAFAH FP inh: pPAFAH enzyme inhibitors, primary screen, biochemical, fluorescence polarization, human | recombinant pPAFAH, FP-rhodamine probe fluorescence polarization | 1.5% of 330,000 active | AID 463082, 2010 | Platelet-activating factor acetylhydrolase (Homo sapiens), Q13093 | inhibition, % at 3.39 µM;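 active means inhibition above the mean inhibition across the screen plus 3 SD, cut at about 25% in these data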;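 further: inhibitors block binding of the rhodamine activity-based probe so polarization drops; 0% = enzyme with DMSO and 100% = wells lacking pPAFAH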
* hit, by the source's call; / = no result given. An excerpt weighted towards active compounds, which were near 2.7% of everything screened.

SMILES	ARFGAP1 inhibitor	ASAP1 GAP inh	PAFAH1B3 FP inh	PAFAH1B2 FP inh	PAFAH2 FP inh	pPAFAH FP inh
Cc1c(Cc2ccccc2)c(=O)oc2c(C)c(OCC(=O)N[C@@H](Cc3ccccc3)C(=O)O)ccc12	5	-3	1	9	15	33*
O=C1CSC(=S)N1c1ccc(F)cc1	/	/	/	/	/	2
N/C(=N\OC(=O)c1ccc(F)cc1)c1ccc(Br)cc1	-5	2	3	2	-1	-5
O=C(NNC(=S)Nc1ccc(F)cc1)c1cccc([N+](=O)[O-])c1	1	5	11	10	2	0
CC(C)CCNC(=O)Cc1c(C(=O)O)[nH]c2ccc(Cl)cc12	-2	-18	7	50*	7	5
O=C(c1ccc2c(c1)CCC2)N1CCN(Cc2ccccc2)CC1	3	8	/	/	/	/
COC(=O)C1=C(C)N(Cc2cccc(C(F)(F)F)c2)C(=NCc2ccc(OC)cc2)NC1c1ccccc1 (stereo not given)	8	-3	/	/	/	/
Brc1ccc(N/N=C(/N=Nc2nn[nH]n2)c2ccccc2)cc1	-1	5	23	21	44*	61*
Cc1nccn1-c1ccc(NC(=O)[C@@H](Cc2ccccc2)NC(=O)[C@H]2O[C@@H](n3ccc(=O)[nH]c3=O)[C@H](O)[C@@H]2O)cc1	-10	10	/	/	/	/
CCCCn1c(N)c(N(CC(C)C)C(=O)CN2C(=O)NC3(CCC(C(C)(C)CC)CC3)C2=O)c(=O)[nH]c1=O (stereo not given)	-2	-13	7	31*	-1	/
O=C(CN1C(=O)COc2ccccc2C1=O)c1ccc2c(c1)OCCO2	4	-4	-2	6	-2	5
CCCC1Cc2nc(Cl)c(C#N)cc2CO1 (stereo not given)	0	-20	/	/	/	2
CC(C)(c1ccccc1)c1ccc(OCCN2CCOCC2)cc1	2	6	4	17	3	27*
COc1ccccc1Nc1ccc(NS(=O)(=O)c2ccc(C(C)=O)cc2)cc1	-3	14	-6	1	6	34*
COc1ccc(CNC(=O)C23CC4CC(CC(Br)(C4)C2)C3)cc1	-11	-18	2	26*	-8	-1
O=C(Cc1ccc(Br)cc1)Nc1ncc([N+](=O)[O-])s1	11	9	12	35*	11	15
O=C(NC1CCCC1)[C@@H]1CCCN1C(=O)[C@@H](NS(=O)(=O)c1ccc(F)cc1F)c1ccccc1	0	-12	/	/	/	/
CCOc1ccc(NC(=O)c2cc3ccccc3cc2O)cc1	1	3	3	-3	-6	15
Cc1cc(C)c(S(=O)(=O)c2ccccc2Cl)c(Cl)n1	-21	-1	/	/	/	-9
Cc1ccc(NC(=O)COc2coc(CN3CCc4ccccc4C3)cc2=O)c(C)c1	-10	-5	8	9	4	25*
Cc1ccc(S(=O)(=O)N2[C@@H](c3ccc(C(C)C)cc3)C(C(=O)O)=C[C@H]2C(C)(C)C)cc1	3	-7	-3	28*	5	13
O=C(c1cc2ccccc2c(=O)o1)N1CCCCCC1	-2	-2	1	7	-1	-2
Cc1ccccc1C(=O)O/N=C(\N)c1cccc([N+](=O)[O-])c1	-3	2	9	3	-2	0
CCN(CC(=O)NCc1ccccc1Cl)CC(=O)Nc1c(F)cccc1F	-1	-11	8	3	4	2
O=C(NCCCO)c1ccc2nc(-c3ccco3)c(-c3ccco3)nc2c1	4	5	29*	18	33*	/
CCNC(=O)n1nccc1C(C)Oc1ccc(Cl)cc1 (stereo not given)	0	-9	1	58*	7	14
CCCCn1c(N)c(N(CC(C)C)C(=O)CN2C(=O)c3ccccc3C2=O)c(=O)[nH]c1=O	-2	-10	7	0	-1	4
COC(=O)N1C[C@H](OC(=O)c2ccc(-c3ccccc3)cc2)[C@H]2C[C@@H]1c1ccccc1O2	-1	0	/	/	/	/
COC(=O)[C@]12C[C@H](CC(=O)NCc3ccc(C)o3)C(=O)N(Cc3ccccc3)C1=C[C@H](C(C)C)O[C@@H]2C1CC1	3	-10	/	/	/	/
COc1ccc(OC)c2[nH]c(C(=O)N/N=C/c3ccccc3O)cc12	14	2	42*	34*	30*	19
